One block for each molecule: values may come before it. Where no end group is shown, it is not given here. Me2 = dimethyl (dimethyl-lysine)
Assays:
GST-PHF20 PHD = assay: Biotinylated histone peptide pull-down with GST-PHF20 PHD, western blot; assay type: binding, human; details: 1 μg biotinylated peptide, 1 μg GST-PHF20 PHD, 50 mM Tris-HCl pH 7.5, 250 mM NaCl, 0.1% NP-40, overnight, streptavidin beads
PHF20 PHD finger (WT) = target: T1, PHF20 PHD finger (WT) (Homo sapiens, UniProt Q9BVI0); assay: Tryptophan fluorescence binding of histone peptides to WT PHF20 PHD finger
T1 sequence (Q9BVI0 651-699): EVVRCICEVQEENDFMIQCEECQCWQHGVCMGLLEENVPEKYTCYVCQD
Summary of the method: (§1)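 The PHF20 PHD (aa 651–699, GST cleaved; mutants by site-directed mutagenesis) was in PBS pH 6.8 with 10 mM DTT at room temperature. Histone peptide was increased progressively. Excitation was at 280 nm and emission was scanned 310–405 nm (0.5-nm steps, 1-s integration, three scans averaged). Kd came from a nonlinear least-squares fit of intensity change, averaged over three separate experiments, with SD between runs.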

[1] = target: T2, E662D mutant of PHF20-PHD (Homo sapiens, UniProt Q9BVI0, E662D); assay: Tryptophan fluorescence binding of histone peptides to E662D mutant of PHF20 PHD
T2 sequence (Q9BVI0 651-699 E662D): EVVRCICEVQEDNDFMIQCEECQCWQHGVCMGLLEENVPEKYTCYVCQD
Summary of the method: as §1

[2] = tested on: E662K mutant of PHF20 PHD finger; assay: NMR and tryptophan fluorescence binding, E662K mutant of PHF20 PHD; set-up: species or system human; details: E662K folded, soluble, stable protein; Figures 4C and 4E
Summary of the method: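 GST-tagged PHF20 PHD (aa 651–699), wild-type or point mutant made by site-directed mutagenesis, was expressed in E. coli Rosetta-2(DE3)pLysS in 15NH4Cl minimal medium with 150 μM ZnCl2, then GST-cleaved. 1H,15N HSQC spectra were collected at 298K (600/500 MHz) as 12-mer histone tail peptides were added stepwise. Shift changes were normalized as √(ΔδH²+(ΔδN/5)²); Kd came from a nonlinear least-squares fit.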

[3] = target: PHF20 PHD finger (aa 651-699), wild type (human) (UniProt Q9BVI0); assay: other fluorescence titration
[4] = target: PHF20 PHD finger E662D (human) (UniProt Q9BVI0); assay: other fluorescence titration
[5] = target: T3, PHF20 PHD finger (residues 646-699) (human, UniProt Q9BVI0 646-699); assay: NMR structure
T3 sequence (looked up): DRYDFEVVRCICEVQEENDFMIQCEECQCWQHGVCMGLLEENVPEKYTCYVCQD

PHF20 Tudor2 (aa 58-148) = target: T4, PHF20 Tudor2 (aa 58-148) (human, UniProt Q9BVI0 58-148); assay: NMR titration
T4 sequence (looked up): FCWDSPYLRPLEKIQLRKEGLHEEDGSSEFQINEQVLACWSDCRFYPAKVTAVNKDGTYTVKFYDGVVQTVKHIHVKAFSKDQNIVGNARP

PHF20 PHD finger F665V = target: T5, PHF20 PHD finger F665V (human, UniProt Q9BVI0 651-699, F665V); assay: NMR titration
T5 chain (looked up): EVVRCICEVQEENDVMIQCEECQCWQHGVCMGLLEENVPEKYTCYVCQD

PHF20 PHD finger R654H = target: T6, PHF20 PHD finger R654H (human, UniProt Q9BVI0 651-699, R654H); assay: NMR titration
T6 chain (looked up): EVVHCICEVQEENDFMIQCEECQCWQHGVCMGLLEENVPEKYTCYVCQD

PHF20 PHD finger P689L = target: T7, PHF20 PHD finger P689L (human, UniProt Q9BVI0 651-699, P689L); assay: NMR titration
T7 chain (looked up): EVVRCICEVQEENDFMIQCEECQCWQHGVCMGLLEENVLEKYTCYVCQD

[6] = target: T8, PHF20 PHD finger (aa 651-699), wild type (human, UniProt Q9BVI0 651-699); assay: other fluorescence titration
T8 chain (looked up): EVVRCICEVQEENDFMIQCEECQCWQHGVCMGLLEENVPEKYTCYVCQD

PHF20 PHD finger E662D = target: T9, PHF20 PHD finger E662D (human, UniProt Q9BVI0 651-699, E662D); assay: other fluorescence titration
T9 chain (looked up): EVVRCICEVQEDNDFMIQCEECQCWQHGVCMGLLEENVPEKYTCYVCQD

Molecule: C[C@H](N)C(=O)N[C@@H](CCCNC(=N)N)C(=O)N[C@H](C(=O)N[C@@H](CCCCN(C)C)C(=O)N[C@@H](CCC(N)=O)C(=O)N[C@H](C(=O)N[C@@H](C)C(=O)N[C@@H](CCCNC(=N)N)C(=O)N[C@@H](CCCCN)C(=O)N[C@@H](CO)C(=O)N[C@H](C(N)=O)[C@@H](C)O)[C@@H](C)O)[C@@H](C)O [H3K4me2]
binding in peptide pull-down (GST-PHF20 PHD): binds
Kd (PHF20 PHD finger (WT)): 3.6 µM
Kd [1]: 3.6 µM
interaction with E662K mutant [2]: completely abrogated interaction

Molecule: H3K4me3 peptide (12-mer)
Kd [4]: 3.7 µM
fold weaker than H3K4me2 [3]: 6 fold

Molecule: ARTK(Me2)QTARKSTG (peptide, UniProt P68431 2-13, looked up) [H3K4me2 peptide (aa 1-12)]
Kd (PHF20 Tudor2 (aa 58-148)): ~1000 µM
fold decrease of binding compared with WT (PHF20 PHD finger F665V): ~9 fold
fold decrease of binding compared with WT (PHF20 PHD finger R654H): ~8 fold
fold decrease of binding compared with WT (PHF20 PHD finger P689L): ~17 fold
Kd [6]: 3.6 µM
Kd (PHF20 PHD finger E662D): 3.6 µM

Second part, the molecule after the results:

fold weaker than H3K4me2 [3]: 20 fold
Molecule: H3K4me0 peptide (12-mer)

fold weaker than H3K4me2 [3]: 14 fold
Molecule: H3K4me1 peptide (12-mer)

binding result [5]: binds
Molecule: ARTK(Me2)QTARKST-NH2 [11-residue C-terminally amidated H3K4me2 peptide]

— publication PMC5125728 (Cell reports, 2016)
